Here are results for 2 compounds from paper PMC4310626 (Biochemistry, 2014).

Read-outs that look alike come from different tables or passages of the source.

Assay [1] concerns the target E. coli NDH-1 NuoD mutant G225A (Escherichia coli, UniProt P0AFD4+P33599, G225A). Briefly: Inhibition of dNADH oxidase activity, NuoD mutant G225A. Format: biochemical. An outline of the steps:
(§1)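 Inverted membrane vesicles came from chromosomal NuoD-segment mutant or wild-type E. coli, grown overnight at 37 °C in Terrific Broth and disrupted by sonication and French press. The assay used 80 μg protein/mL in 10 mM potassium phosphate (pH 7.0) with 1 mM EDTA, no KCN and no added acceptor, at 30 °C. After 1 min preincubation with test compound, 150 μM dNADH was added. A340 was followed (ε 6.22 mM⁻¹ cm⁻¹), and IC50 was taken as the concentration giving 50% inhibition.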

The target in assay [2] is E. coli NDH-1 NuoH mutant E36D (Escherichia coli, UniProt P0AFC7+P0AFD4+P33599, E36D). The experiment in a line: Inhibition of dNADH oxidase activity, NuoH mutant E36D. It is filed as biochemical.
Assay [3] deals with E. coli NDH-1, other NuoD mutants (Escherichia coli, UniProt P0AFD4+P33599). The experiment in a line: Inhibition of dNADH oxidase activity, other NuoD mutants. Format: biochemical. Conditions: read-out: IC50 values; all other NuoD mutants (other than G225A, Y273F). An outline of the steps:
as §1

In assay [4] the target is E. coli NDH-1 NuoD mutant H224R (Escherichia coli, UniProt P0AFD4+P33599, H224R). Briefly: Inhibition of dNADH oxidase activity, NuoD mutant H224R. It is filed as biochemical. Conditions: read-out: app IC50, 50% inhibition of the dNADH oxidase activity.
The target in assay [5] is E. coli NDH-1 NuoD mutant H315R (Escherichia coli, UniProt P0AFD4+P33599, H315R). Briefly: Inhibition of dNADH oxidase activity, NuoD mutant H315R. Format: biochemical. An outline of the steps: as §1
For assay [6], the target named is E. coli NDH-1 NuoD mutant D325A (Escherichia coli, UniProt P0AFD4+P33599, D325A). Briefly: Inhibition of dNADH oxidase activity, NuoD mutant D325A. Format: biochemical. An outline of the steps: as §1
Sequence of E. coli NDH-1 NuoD mutant D325A (P33599 whole entry D325A): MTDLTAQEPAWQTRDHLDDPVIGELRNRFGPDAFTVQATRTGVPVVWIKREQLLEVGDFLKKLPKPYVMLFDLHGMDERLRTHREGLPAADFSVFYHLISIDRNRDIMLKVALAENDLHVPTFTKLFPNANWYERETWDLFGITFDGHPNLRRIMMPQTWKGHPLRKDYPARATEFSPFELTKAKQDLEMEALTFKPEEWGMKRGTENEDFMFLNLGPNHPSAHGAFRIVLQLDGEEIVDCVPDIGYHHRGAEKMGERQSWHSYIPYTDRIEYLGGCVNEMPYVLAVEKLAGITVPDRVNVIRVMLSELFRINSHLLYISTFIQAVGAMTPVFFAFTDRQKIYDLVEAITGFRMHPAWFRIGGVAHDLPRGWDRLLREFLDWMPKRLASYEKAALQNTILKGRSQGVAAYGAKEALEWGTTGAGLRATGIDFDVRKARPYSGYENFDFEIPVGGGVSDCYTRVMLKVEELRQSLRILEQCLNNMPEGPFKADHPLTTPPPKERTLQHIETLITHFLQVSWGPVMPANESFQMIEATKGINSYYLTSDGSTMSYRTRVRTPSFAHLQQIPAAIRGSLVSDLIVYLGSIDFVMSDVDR
Sequence of E. coli NDH-1 NuoD mutant D325A (P0AFD4 whole entry): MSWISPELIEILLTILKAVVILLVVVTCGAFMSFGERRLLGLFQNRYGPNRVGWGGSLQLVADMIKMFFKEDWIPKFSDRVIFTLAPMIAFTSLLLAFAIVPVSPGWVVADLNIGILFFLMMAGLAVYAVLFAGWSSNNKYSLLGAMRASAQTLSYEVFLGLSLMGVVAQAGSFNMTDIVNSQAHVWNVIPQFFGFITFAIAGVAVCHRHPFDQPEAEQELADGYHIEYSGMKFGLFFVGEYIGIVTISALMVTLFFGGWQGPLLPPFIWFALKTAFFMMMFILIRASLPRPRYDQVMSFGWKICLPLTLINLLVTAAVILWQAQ
Sequence of E. coli NDH-1 NuoD mutant D325A (P0AFC7 whole entry partner): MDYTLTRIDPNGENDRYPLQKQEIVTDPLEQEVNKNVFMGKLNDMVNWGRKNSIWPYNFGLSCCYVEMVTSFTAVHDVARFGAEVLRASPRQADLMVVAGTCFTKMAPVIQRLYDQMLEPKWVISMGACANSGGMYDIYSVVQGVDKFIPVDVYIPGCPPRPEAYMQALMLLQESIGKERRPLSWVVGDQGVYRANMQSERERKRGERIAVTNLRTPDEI
In assay [7] the target is T1, E. coli NDH-1 wild-type (Escherichia coli, UniProt P0AFD4+P33599). Briefly: Inhibition of dNADH oxidase activity in membrane vesicles, wild-type. It is filed as biochemical. An outline of the steps:
as §1

Assay [8] deals with E. coli NDH-1 NuoD mutant Y273F (Escherichia coli, UniProt P0AFD4+P33599, Y273F). The experiment in a line: Inhibition of dNADH oxidase activity, NuoD mutant Y273F. It is filed as biochemical. Put shortly:
as §1

Assay [9] deals with E. coli NDH-1 NuoH mutant D63E (Escherichia coli, UniProt P0AFC7+P0AFD4+P33599, D63E). The experiment in a line: Inhibition of dNADH oxidase activity, NuoH mutant D63E. It is filed as biochemical.
Assay [10] has as its target E. coli NDH-1 NuoD mutant R228K (Escherichia coli, UniProt P0AFD4+P33599, R228K). Briefly: Inhibition of dNADH oxidase activity, NuoD mutant R228K. Format: biochemical. Conditions: app IC50, 50% inhibition of the dNADH oxidase activity. Put shortly:
as §1

For assay [11], the target named is E. coli NDH-1 NuoD mutant R270K (Escherichia coli, UniProt P0AFD4+P33599, R270K). Briefly: Inhibition of dNADH oxidase activity, NuoD mutant R270K. Format: biochemical. As to conditions: app IC50, 50% inhibition of the dNADH oxidase activity. Put shortly:
as §1

In assay [12] the target is E. coli NDH-1 NuoH mutant Q44A (Escherichia coli, UniProt P0AFC7+P0AFD4+P33599, Q44A). Briefly: Inhibition of dNADH oxidase activity, NuoH mutant Q44A. It is filed as biochemical.
For assay [13], the target named is E. coli NDH-1 NuoD mutant R298A (Escherichia coli, UniProt P0AFD4+P33599, R298A). Briefly: Inhibition of dNADH oxidase activity, NuoD mutant R298A. Conditions: app IC50, 50% inhibition of the dNADH oxidase activity. It is filed as biochemical. Put shortly:
as §1

In assay [14] the target is E. coli NDH-1 NuoD mutant R298K (Escherichia coli, UniProt P0AFD4+P33599, R298K). Briefly: Inhibition of dNADH oxidase activity, NuoD mutant R298K. Format: biochemical. Put shortly: as §1
Assay [15] concerns the target E. coli NDH-1 NuoH mutant P49A (Escherichia coli, UniProt P0AFC7+P0AFD4+P33599, P49A). Briefly: Inhibition of dNADH oxidase activity, NuoH mutant P49A. Format: biochemical.
The target of assay [16] is E. coli NDH-1 NuoD mutant D325E (Escherichia coli, UniProt P0AFD4+P33599, D325E). Briefly: Inhibition of dNADH oxidase activity, NuoD mutant D325E. Format: biochemical. An outline of the steps:
as §1

For assay [17], the target named is T1, E. coli NDH-1 wild-type. Conditions: read-out: IC50 value, ref [16],[55]; cited from earlier work.
For assay [18], the target named is E. coli NDH-1 NuoD mutant G251V (Escherichia coli, UniProt P0AFD4+P33599, G251V). The experiment in a line: Inhibition of dNADH oxidase activity, NuoD mutant G251V. Format: biochemical. Conditions: app IC50, 50% inhibition of the dNADH oxidase activity. An outline of the steps:
as §1

The target in assay [19] is E. coli NDH-1 NuoD mutant G235A (Escherichia coli, UniProt P0AFD4+P33599, G235A). The experiment in a line: Inhibition of dNADH oxidase activity, NuoD mutant G235A. Format: biochemical. Put shortly:
as §1

Assay [20] concerns the target E. coli NDH-1 NuoD mutant G251A (Escherichia coli, UniProt P0AFD4+P33599, G251A). The experiment in a line: Inhibition of dNADH oxidase activity, NuoD mutant G251A. Format: biochemical. Put shortly:
as §1

The target in assay [21] is E. coli NDH-1 NuoD mutant G235V (Escherichia coli, UniProt P0AFD4+P33599, G235V). The experiment in a line: Inhibition of dNADH oxidase activity, NuoD mutant G235V. Format: biochemical. An outline of the steps:
as §1

Assay [22] concerns the target E. coli NDH-1 NuoH mutant E216A (Escherichia coli, UniProt P0AFC7+P0AFD4+P33599, E216A). Briefly: Inhibition of dNADH oxidase activity, NuoH mutant E216A. It is filed as biochemical.
Assay [23] addresses E. coli NDH-1 NuoH mutant E71A (Escherichia coli, UniProt P0AFC7+P0AFD4+P33599, E71A). The experiment in a line: Inhibition of dNADH oxidase activity, NuoH mutant E71A. Conditions: app IC50, 50% inhibition of the dNADH oxidase activity. It is filed as biochemical.
In assay [24] the target is E. coli NDH-1 NuoD mutant R311K (Escherichia coli, UniProt P0AFD4+P33599, R311K). Briefly: Inhibition of dNADH oxidase activity, NuoD mutant R311K. It is filed as biochemical. Put shortly:
as §1

For assay [25], the target named is E. coli NDH-1 NuoD mutant H355A (Escherichia coli, UniProt P0AFD4+P33599, H355A). Briefly: Inhibition of dNADH oxidase activity, NuoD mutant H355A. Format: biochemical. Put shortly:
as §1

The target of assay [26] is E. coli NDH-1 NuoH mutant K303A (Escherichia coli, UniProt P0AFC7+P0AFD4+P33599, K303A). The experiment in a line: Inhibition of dNADH oxidase activity, NuoH mutant K303A. It is filed as biochemical.
In assay [27] the target is E. coli NDH-1 NuoD mutant E236A (Escherichia coli, UniProt P0AFD4+P33599, E236A). The experiment in a line: Inhibition of dNADH oxidase activity, NuoD mutant E236A. It is filed as biochemical. Put shortly:
as §1

Assay [28] deals with E. coli NDH-1 NuoD mutant E236D (Escherichia coli, UniProt P0AFD4+P33599, E236D). Briefly: Inhibition of dNADH oxidase activity, NuoD mutant E236D. Format: biochemical. An outline of the steps: as §1
Assay [29] has as its target E. coli NDH-1 NuoH mutant E157K (Escherichia coli, UniProt P0AFC7+P0AFD4+P33599, E157K). Briefly: Inhibition of dNADH oxidase activity, NuoH mutant E157K. It is filed as biochemical.
The target of assay [30] is E. coli NDH-1 NuoD mutant E308D (Escherichia coli, UniProt P0AFD4+P33599, E308D). Briefly: Inhibition of dNADH oxidase activity, NuoD mutant E308D. It is filed as biochemical. As to conditions: app IC50, 50% inhibition of the dNADH oxidase activity. An outline of the steps: as §1
Assay [31] addresses E. coli NDH-1 NuoD mutant H315A (Escherichia coli, UniProt P0AFD4+P33599, H315A). Briefly: Inhibition of dNADH oxidase activity, NuoD mutant H315A. It is filed as biochemical. An outline of the steps: as §1
For assay [32], the target named is E. coli NDH-1 NuoD mutant R228A (Escherichia coli, UniProt P0AFD4+P33599, R228A). Briefly: Inhibition of dNADH oxidase activity, NuoD mutant R228A. It is filed as biochemical. As to conditions: app IC50, 50% inhibition of the dNADH oxidase activity. Put shortly:
as §1

T1 sequence (P33599 whole entry): as the sequence (P33599 whole entry D325A) above, with A325D counted along it
T1 sequence (P0AFD4 whole entry): as the sequence (P0AFD4 whole entry) above
T1 sequence (P0AFC7 whole entry partner): as the sequence (P0AFC7 whole entry partner) above
Sequence of E. coli NDH-1 NuoD mutant Y273F (P33599 whole entry Y273F): as the sequence (P33599 whole entry D325A) above, with Y273F, A325D counted along it
Sequence of E. coli NDH-1 NuoD mutant Y273F (P0AFD4 whole entry): as the sequence (P0AFD4 whole entry) above
Sequence of E. coli NDH-1 NuoD mutant Y273F (P0AFC7 whole entry partner): as the sequence (P0AFC7 whole entry partner) above
Sequence of E. coli NDH-1 NuoD mutant G225A (P33599 whole entry G225A): as the sequence (P33599 whole entry D325A) above, with G225A, A325D counted along it
Sequence of E. coli NDH-1 NuoD mutant G225A (P0AFD4 whole entry): as the sequence (P0AFD4 whole entry) above
Sequence of E. coli NDH-1 NuoD mutant G225A (P0AFC7 whole entry partner): as the sequence (P0AFC7 whole entry partner) above

Regarding `[N-]=[N+]=Nc1ccc2ncnc(NCCc3ccc(I)cc3)c2c1` [AzQ, 6-azido-4-(4-iodophenetylamino) quinazoline], the results for the “increase in the IC50 value” in assay [1] (NuoD mutant G225A versus wild-type) and in assay [8] (NuoD mutant Y273F versus wild-type) were roughly 3 fold and roughly 2.5 fold, respectively. In addition, the “decrease in the IC50 value” in [2] (NuoH mutant E36D versus wild-type) and in [9] (NuoH mutant D63E versus wild-type) was 3–4 fold throughout. In addition, the IC50 in assay [3] came to 1000 nM; in assay [4] it was 1130 nM; in [5] (read-out: app IC50, 50% inhibition of the dNADH oxidase activity, NuoD mutant H315R), 903 nM; in assay [6] (read-out: app IC50, 50% inhibition of the dNADH oxidase activity, NuoD mutant D325A), 1140 nM; in assay [7] (read-out: app IC50, 50% inhibition of the dNADH oxidase activity, WT, NuoD series (Table 3)) it was 1080 nM; in assay [7] (read-out: app IC50, 50% inhibition of the dNADH oxidase activity, WT, NuoH series (Table 4)) it was 1080 nM. Also, the half-inhibitory concentration (IC50) in [8] (read-out: app IC50, 50% inhibition of the dNADH oxidase activity, NuoD mutant Y273F) amounted to 2530 nM.

Consider `CCCCCCCCCCCC[C@H](O)[C@H]1CC[C@H]([C@H]2CC[C@H]([C@H](O)CCCCCCCC[C@@H](O)CC3=C[C@H](C)OC3=O)O2)O1` [squamotacin], for which the IC50 in [1] stood at 5 nM; in assay [10] it was 3 nM; in [11], 2 nM; in assay [12], 5 nM; in assay [2] (app IC50, 50% inhibition of the dNADH oxidase activity, NuoH mutant E36D), 3 nM; in [13] it was 2 nM. Further, the IC50 in assay [14] was 4 nM; in assay [15], 5 nM; in [16] it was 5 nM; in assay [17], 2 to 10 nM; in assay [18] it was 2 nM; in [5], 4 nM. The 50% inhibitory concentration (IC50) in assay [19] is 4 nM; in assay [20], 4 nM; in assay [21], 6 nM; in assay [22], 8 nM; in assay [23], 3 nM; in assay [24] it was 4 nM. Further, the IC50 was found to be 5 nM in assay [25]; 10 nM in [26]; 11 nM in assay [6]; 5 nM in [27]; 10 nM in assay [7]; 7 nM in [28]. Further, the IC50 in assay [29] was found to be 6 nM; in assay [30], 2 nM; in [8], 9 nM; in assay [31], 10 nM; in assay [9] (app IC50, 50% inhibition of the dNADH oxidase activity, NuoH mutant D63E), 4 nM; in assay [32] it was 2 nM.
